Reference: ChEMBL document CHEMBL5154713, “Illuminating a Dark Kinase: Structure-Guided Design, Synthesis, and Evaluation of a Potent Nek1 Inhibitor and Its Effects on the Embryonic Zebrafish Pronephros” (J Med Chem, 2022)

How the values were obtained:
[1] = molecular target: T1, Serine/threonine-protein kinase Nek1 (Homo sapiens, UniProt Q96PY6); assay: Inhibition of human recombinant NEK1 (1 to 505 residues) using ULight-p70 S6K peptide as substrate incubated for 30 mins by LANCE Ultra TR-FRET assay
T1 sequence (Q96PY6 whole entry): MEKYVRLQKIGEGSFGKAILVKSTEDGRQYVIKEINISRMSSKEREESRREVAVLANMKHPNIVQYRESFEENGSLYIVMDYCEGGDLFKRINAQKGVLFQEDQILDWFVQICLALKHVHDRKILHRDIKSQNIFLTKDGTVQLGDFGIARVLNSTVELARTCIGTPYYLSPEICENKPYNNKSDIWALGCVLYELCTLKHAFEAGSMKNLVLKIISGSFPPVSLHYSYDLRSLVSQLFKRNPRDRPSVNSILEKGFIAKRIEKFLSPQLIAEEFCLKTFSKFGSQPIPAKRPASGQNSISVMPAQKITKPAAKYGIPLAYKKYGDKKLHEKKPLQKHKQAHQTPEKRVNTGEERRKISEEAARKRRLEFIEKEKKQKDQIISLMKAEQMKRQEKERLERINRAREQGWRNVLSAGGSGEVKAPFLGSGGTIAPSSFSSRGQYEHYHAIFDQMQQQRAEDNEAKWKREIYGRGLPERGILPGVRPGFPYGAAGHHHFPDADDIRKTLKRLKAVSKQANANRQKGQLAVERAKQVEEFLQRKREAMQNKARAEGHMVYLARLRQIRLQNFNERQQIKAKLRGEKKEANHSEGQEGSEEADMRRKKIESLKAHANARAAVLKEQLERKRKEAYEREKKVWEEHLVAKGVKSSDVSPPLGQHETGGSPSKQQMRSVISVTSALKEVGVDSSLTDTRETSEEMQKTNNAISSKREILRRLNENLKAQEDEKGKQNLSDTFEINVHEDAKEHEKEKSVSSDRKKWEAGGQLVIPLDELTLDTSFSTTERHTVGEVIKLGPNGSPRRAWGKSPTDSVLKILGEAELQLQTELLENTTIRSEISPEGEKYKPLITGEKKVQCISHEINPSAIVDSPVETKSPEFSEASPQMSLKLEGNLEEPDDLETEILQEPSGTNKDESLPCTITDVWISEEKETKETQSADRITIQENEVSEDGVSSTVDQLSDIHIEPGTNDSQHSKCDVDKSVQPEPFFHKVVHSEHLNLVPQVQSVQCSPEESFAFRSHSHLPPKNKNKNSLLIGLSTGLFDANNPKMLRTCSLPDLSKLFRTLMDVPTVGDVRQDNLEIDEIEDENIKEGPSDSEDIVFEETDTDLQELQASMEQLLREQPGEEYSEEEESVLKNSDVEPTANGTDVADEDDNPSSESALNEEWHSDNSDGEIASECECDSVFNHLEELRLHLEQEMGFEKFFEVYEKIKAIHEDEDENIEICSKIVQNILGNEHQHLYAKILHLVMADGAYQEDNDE
Method in brief: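 Recombinant human Nek1 (1−505, 0.02 nM) in 50 mM HEPES pH 7.5, 1 mM EGTA, 10 mM MgCl2, 0.2 mM DTT, 0.01% Tween20, with 50 nM ULight-p70 S6K peptide and 60 μM ATP, 30 min at 22 °C. Stopped with EDTA plus Eu anti-phospho antibody, 1 h signal development. Ten half-log concentrations from 30 μM (10 μM for some) to 1 nM. Mean of two experiments.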

[2] = molecular target: T1, Serine/threonine-protein kinase Nek1; assay: Inhibition of human recombinant NEK1 (1 to 505 residues) using RLGRDKYKTLRQIRQ as substrate incubated for 40 mins in presence of [gamma-33P]-ATP by radiometric scintillation counting assay
Method in brief: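 Eurofins IC50Profiler radiometric assay on recombinant human Nek1 (1−505), ATP at 10 μM or 90 μM (near Km). Nine concentrations at half-log steps from 10 μM to 1 nM, with vehicle controls. IC50 and 95% CI obtained by four-parameter nonlinear regression. Mean of two independent experiments.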

[3] = molecular target: T2, Serine/threonine-protein kinase Nek1 (Homo sapiens) (UniProt Q96PY6); assay: Inhibition of human recombinant NEK1 (1 to 505 residues) assessed as residual activity at 1 uM using RLGRDKYKTLRQIRQ as substrate incubated for 40 mins in presence of [gamma-33P]-ATP by radiometric scintillation counting assay relative to control
T2 sequence (whole entry): T1 sequence (Q96PY6 whole entry)
Method in brief: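 Eurofins KinaseProfiler radiometric panel, compound at 1 μM, ATP at 10 μM or within 15 μM of apparent Km. For Nek1 (1−505): 8 mM MOPS pH 7.0, 0.2 mM EDTA, 250 μM peptide, 10 mM Mg acetate, [γ-33P]-ATP, 40 min at room temperature. Stopped with 0.5% phosphoric acid, filtermat spotting, scintillation counting. Mean of two independent experiments.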

SMILES	IC50 [1] [µM]	IC50 [2] [µM]	Activity [3] [%]
O=S(=O)(NCCO)c1ccc(-c2ccnc3[nH]ccc23)cc1	3.2	2	12
O=S(=O)(N[C@H](CO)Cc1c[nH]c2ccccc12)c1ccc(-c2ccnc3[nH]ccc23)cc1	0.99		19
O=C(O)[C@H](Cc1ccccc1)NS(=O)(=O)c1ccc(-c2ccnc3[nH]ccc23)cc1			94
CN(CCO)S(=O)(=O)c1ccc(-c2ccnc3[nH]ccc23)cc1	2.7		46
CC(C)(O)CNS(=O)(=O)c1ccc(-c2ccnc3[nH]ccc23)cc1	5.8		32
O=S(=O)(NCCN1CCCCC1)c1ccc(-c2ccnc3[nH]ccc23)cc1	6.6		37
CCN(CC)CCNS(=O)(=O)c1ccc(-c2ccnc3[nH]ccc23)cc1	10		68
CN1CCN(S(=O)(=O)c2ccc(-c3ccnc4[nH]ccc34)cc2)CC1	> 10		45
COCCNS(=O)(=O)c1ccc(-c2ccnc3[nH]ccc23)cc1	> 30		44
O=S(=O)(N[C@@H](CO)Cc1ccc(O)cc1)c1ccc(-c2ccnc3[nH]ccc23)cc1	1.6		25
CN(C)CCNS(=O)(=O)c1ccc(-c2ccnc3[nH]ccc23)cc1	7.1	4.3	37
O=S(=O)(N[C@@H](CO)Cc1ccccc1)c1ccc(-c2ccnc3[nH]ccc23)cc1	1.3		16
CC(C)(C)OC(=O)NCCNS(=O)(=O)c1ccc(-c2ccnc3[nH]ccc23)cc1			49
O=S(=O)(N[C@H](CO)Cc1ccc(O)cc1)c1ccc(-c2ccnc3[nH]ccc23)cc1	2		33
O=C(NCCO)c1ccc(-c2ccnc3[nH]ccc23)cc1	29		89
O=S(=O)(N[C@H](CO)Cc1ccccc1)c1ccc(-c2ccnc3[nH]ccc23)cc1	1.9		19
CC(=O)OCCNS(=O)(=O)c1ccc(-c2ccnc3[nH]ccc23)cc1	8.8		49
O=S(=O)(NCCN1CCOCC1)c1ccc(-c2ccnc3[nH]ccc23)cc1	27		51
